Experiments:
Format in all cases: functional
Conditions in all cases: read-out: Activity
CCRF-CEM = experiment: Growth inhibition of human CCRF-CEM cells assessed as cell growth at 10 uM incubated for 48 hrs by sulforhodamine B assay relative to control
Outline: (§1)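 NCI Developmental Therapeutics Program NCI60 panel. Compounds that were active in the 10 µM one-dose screen went on to dose–response testing. Growth at each concentration is expressed relative to untreated control (100%). GI50 (concentration giving 50% of maximal inhibition of proliferation) and TGI (concentration giving total growth inhibition) were derived from the curves.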

HL-60(TB) = experiment: Growth inhibition of human HL-60(TB) cells assessed as cell growth at 10 uM incubated for 48 hrs by sulforhodamine B assay relative to control
Outline: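 Screened by the NCI Developmental Therapeutics Program on its panel of 60 human tumour cell lines. Compounds were first tested at a single 10 µM dose, and compounds active there went to dose-response curves. Growth is expressed relative to untreated control (100%). GI50 (50% of maximal proliferation inhibition) and TGI (total growth inhibition) were derived from the dose-response data.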

MOLT-4 = experiment: Growth inhibition of human MOLT-4 cells assessed as cell growth at 10 uM incubated for 48 hrs by sulforhodamine B assay relative to control
Outline: (§2)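 Submitted to the NCI Developmental Therapeutics Program for the NCI60 human tumour cell line panel. First screen at a single 10 µM concentration. Read-out is growth relative to untreated control cells set at 100%.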

A549 = experiment: Growth inhibition of human A549/ATCC cells assessed as cell growth at 10 uM incubated for 48 hrs by sulforhodamine B assay relative to control; outline: as §1
HOP-62 = experiment: Growth inhibition of human HOP-62 cells assessed as cell growth at 10 uM incubated for 48 hrs by sulforhodamine B assay relative to control; outline: as §2
HOP-92 = experiment: Growth inhibition of human HOP-92 cells assessed as cell growth at 10 uM incubated for 48 hrs by sulforhodamine B assay relative to control; outline: as §2
NCI-H226 = experiment: Growth inhibition of human NCI-H226 cells assessed as cell growth at 10 uM incubated for 48 hrs by sulforhodamine B assay relative to control; outline: as §2
NCI-H322M = experiment: Growth inhibition of human NCI-H322M cells assessed as cell growth at 10 uM incubated for 48 hrs by sulforhodamine B assay relative to control; outline: as §2
NCI-H460 = experiment: Growth inhibition of human NCI-H460 cells assessed as cell growth at 10 uM incubated for 48 hrs by sulforhodamine B assay relative to control; outline: as §2
HCT-116 = experiment: Growth inhibition of human HCT-116 cells assessed as cell growth at 10 uM incubated for 48 hrs by sulforhodamine B assay relative to control; outline: as §2
HCT-15 = experiment: Growth inhibition of human HCT-15 cells assessed as cell growth at 10 uM incubated for 48 hrs by sulforhodamine B assay relative to control; outline: as §2
KM12 = experiment: Growth inhibition of human KM12 cells assessed as cell growth at 10 uM incubated for 48 hrs by sulforhodamine B assay relative to control; outline: as §2
SF-295 = experiment: Growth inhibition of human SF-295 cells assessed as cell growth at 10 uM incubated for 48 hrs by sulforhodamine B assay relative to control
Outline: (§3)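 Run by the NCI Developmental Therapeutics Program as part of its 60-line human tumour panel. Each compound tested at a single 10 µM dose. Growth expressed as % relative to untreated control cells (100%).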

SF-539 = experiment: Growth inhibition of human SF-539 cells assessed as cell growth at 10 uM incubated for 48 hrs by sulforhodamine B assay relative to control; outline: as §3
SNB-75 = experiment: Growth inhibition of human SNB-75 cells assessed as cell growth at 10 uM incubated for 48 hrs by sulforhodamine B assay relative to control; outline: as §3
U-251 = experiment: Growth inhibition of human U-251 cells assessed as cell growth at 10 uM incubated for 48 hrs by sulforhodamine B assay relative to control; outline: as §3
Malme-3M = experiment: Growth inhibition of human Malme-3M cells assessed as cell growth at 10 uM incubated for 48 hrs by sulforhodamine B assay relative to control; outline: as §2
M14 = experiment: Growth inhibition of human M14 cells assessed as cell growth at 10 uM incubated for 48 hrs by sulforhodamine B assay relative to control; outline: as §2
MDA-MB-435 = experiment: Growth inhibition of human MDA-MB-435 cells assessed as cell growth at 10 uM incubated for 48 hrs by sulforhodamine B assay relative to control; outline: as §2
SK-MEL-28 = experiment: Growth inhibition of human SK-MEL-28 cells assessed as cell growth at 10 uM incubated for 48 hrs by sulforhodamine B assay relative to control; outline: as §3
SK-MEL-5 = experiment: Growth inhibition of human SK-MEL-5 cells assessed as cell growth at 10 uM incubated for 48 hrs by sulforhodamine B assay relative to control; outline: as §3
UACC-257 = experiment: Growth inhibition of human UACC-257 cells assessed as cell growth at 10 uM incubated for 48 hrs by sulforhodamine B assay relative to control; outline: as §3
UACC-62 = experiment: Growth inhibition of human UACC-62 cells assessed as cell growth at 10 uM incubated for 48 hrs by sulforhodamine B assay relative to control; outline: as §3
IGROV-1 = experiment: Growth inhibition of human IGROV-1 cells assessed as cell growth at 10 uM incubated for 48 hrs by sulforhodamine B assay relative to control; outline: as §2
OVCAR-3 = experiment: Growth inhibition of human OVCAR-3 cells assessed as cell growth at 10 uM incubated for 48 hrs by sulforhodamine B assay relative to control; outline: as §3
OVCAR-5 = experiment: Growth inhibition of human OVCAR-5 cells assessed as cell growth at 10 uM incubated for 48 hrs by sulforhodamine B assay relative to control; outline: as §3
NCI/ADR-RES = experiment: Growth inhibition of human NCI/ADR-RES cells assessed as cell growth at 10 uM incubated for 48 hrs by sulforhodamine B assay relative to control; outline: as §2
A498 = experiment: Growth inhibition of human A498 cells assessed as cell growth at 10 uM incubated for 48 hrs by sulforhodamine B assay relative to control; outline: as §1
SN12C = experiment: Growth inhibition of human SN12C cells assessed as cell growth at 10 uM incubated for 48 hrs by sulforhodamine B assay relative to control; outline: as §3
UO-31 = experiment: Growth inhibition of human UO-31 cells assessed as cell growth at 10 uM incubated for 48 hrs by sulforhodamine B assay relative to control; outline: as §3
PC-3 = experiment: Growth inhibition of human PC-3 cells assessed as cell growth at 10 uM incubated for 48 hrs by sulforhodamine B assay relative to control; outline: as §3
Hs-578T = experiment: Growth inhibition of human Hs-578T cells assessed as cell growth at 10 uM incubated for 48 hrs by sulforhodamine B assay relative to control; outline: as §2
MDA-MB-468 = experiment: Growth inhibition of human MDA-MB-468 cells assessed as cell growth at 10 uM incubated for 48 hrs by sulforhodamine B assay relative to control; outline: as §2
RXF 393 = experiment: Growth inhibition of human RXF 393 cells assessed as cell growth at 10 uM incubated for 48 hrs by sulforhodamine B assay relative to control; outline: as §3

## CC(=O)Nc1ccc(S(=O)(=O)n2ccc(-c3ccc4c(c3)CCC(C)(C)O4)n2)cc1
CCRF-CEM
  growth at 10 µM: 55.4%
HL-60(TB)
  growth at 10 µM: 91.9%
MOLT-4
  growth at 10 µM: 50.7%
A549
  growth at 10 µM: 57.8%
HOP-62
  growth at 10 µM: 94.4%
HOP-92
  growth at 10 µM: 69.8%
NCI-H226
  growth at 10 µM: 52.4%
NCI-H322M
  growth at 10 µM: 89%
NCI-H460
  growth at 10 µM: 41.4%
HCT-116
  growth at 10 µM: 29.9%
HCT-15
  growth at 10 µM: 59.3%
KM12
  growth at 10 µM: 67.4%
SF-295
  growth at 10 µM: 60.2%
SF-539
  growth at 10 µM: 73.8%
SNB-75
  growth at 10 µM: 81.5%
U-251
  growth at 10 µM: 66%
Malme-3M
  growth at 10 µM: 82.5%
M14
  growth at 10 µM: 64.7%
MDA-MB-435
  growth at 10 µM: 67.3%
SK-MEL-28
  growth at 10 µM: 93.1%
SK-MEL-5
  growth at 10 µM: 26.3%
UACC-257
  growth at 10 µM: 46%
UACC-62
  growth at 10 µM: 62.4%
IGROV-1
  growth at 10 µM: 68%
OVCAR-3
  growth at 10 µM: 74.4%
OVCAR-5
  growth at 10 µM: 96.3%
NCI/ADR-RES
  growth at 10 µM: 56.9%
A498
  growth at 10 µM: 21.9%
SN12C
  growth at 10 µM: 89%
UO-31
  growth at 10 µM: 67.9%
PC-3
  growth at 10 µM: 44.4%
Hs-578T
  growth at 10 µM: 102%
MDA-MB-468
  growth at 10 µM: 24.9%

## COc1cccc(NC(=O)c2sc3nc4c(cc3c2N)CN(Cc2ccccc2)CC4)c1
CCRF-CEM
  growth at 10 µM: 76%
MOLT-4
  growth at 10 µM: 69%
A549
  growth at 10 µM: 22%
HOP-62
  growth at 10 µM: -17%
HOP-92
  growth at 10 µM: 23%
NCI-H226
  growth at 10 µM: 41%
NCI-H322M
  growth at 10 µM: 71%
NCI-H460
  growth at 10 µM: 24%
HCT-116
  growth at 10 µM: 23%
HCT-15
  growth at 10 µM: 30%
KM12
  growth at 10 µM: 57%
SF-295
  growth at 10 µM: 21%
SF-539
  growth at 10 µM: -18%
SNB-75
  growth at 10 µM: -38%
U-251
  growth at 10 µM: 21%
Malme-3M
  growth at 10 µM: 12%
M14
  growth at 10 µM: 56%
MDA-MB-435
  growth at 10 µM: 3%
SK-MEL-28
  growth at 10 µM: 27%
SK-MEL-5
  growth at 10 µM: 35%
UACC-257
  growth at 10 µM: 44%
UACC-62
  growth at 10 µM: 31%
IGROV-1
  growth at 10 µM: 67%
OVCAR-3
  growth at 10 µM: 46%
OVCAR-5
  growth at 10 µM: 71%
NCI/ADR-RES
  growth at 10 µM: 28%
A498
  growth at 10 µM: 29%
RXF 393
  growth at 10 µM: 6%
SN12C
  growth at 10 µM: 52%
UO-31
  growth at 10 µM: 24%
PC-3
  growth at 10 µM: 54%
Hs-578T
  growth at 10 µM: 5%
MDA-MB-468
  growth at 10 µM: 30%

## CC1(C)CCc2cc(-c3ccn(S(=O)(=O)c4ccc(C(C)(C)C)cc4)n3)ccc2O1
CCRF-CEM
  growth at 10 µM: 74.4%
HL-60(TB)
  growth at 10 µM: 111%
MOLT-4
  growth at 10 µM: 98.5%
A549
  growth at 10 µM: 74.6%
HOP-62
  growth at 10 µM: 120%
HOP-92
  growth at 10 µM: 73.2%
NCI-H226
  growth at 10 µM: 70.5%
NCI-H322M
  growth at 10 µM: 95.6%
NCI-H460
  growth at 10 µM: 82.9%
HCT-116
  growth at 10 µM: 73.1%
HCT-15
  growth at 10 µM: 87%
KM12
  growth at 10 µM: 90.5%
SF-295
  growth at 10 µM: 82.6%
SF-539
  growth at 10 µM: 91.2%
SNB-75
  growth at 10 µM: 100%
U-251
  growth at 10 µM: 80.8%
Malme-3M
  growth at 10 µM: 105%
M14
  growth at 10 µM: 91.3%
MDA-MB-435
  growth at 10 µM: 93%
SK-MEL-28
  growth at 10 µM: 92.8%
SK-MEL-5
  growth at 10 µM: 78%
UACC-257
  growth at 10 µM: 63%
UACC-62
  growth at 10 µM: 70.4%
IGROV-1
  growth at 10 µM: 93.3%
OVCAR-3
  growth at 10 µM: 91.8%
OVCAR-5
  growth at 10 µM: 99.6%
NCI/ADR-RES
  growth at 10 µM: 82.5%
A498
  growth at 10 µM: 68.4%
SN12C
  growth at 10 µM: 87.7%
UO-31
  growth at 10 µM: 84.8%
PC-3
  growth at 10 µM: 72.9%
Hs-578T
  growth at 10 µM: 97.8%
MDA-MB-468
  growth at 10 µM: 52.5%
